The list is not random: actives were taken first. Their share in the collection is about 2.3%.
CHT block = human CHT choline transport inhibition. Q9GZV3. CHT-expressing cells, membrane potential dye, choline response; hits give low values. B-score at 10 µM. hit rate 0.86% among 310,000;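 active = B-score over 3 SD under the library average, and starting fluorescence ratio not unusually high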;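 note: choline stimulus applied at its EC90 after an EC20 pre-addition; B-score computed on integrated fluorescence ratio after choline addition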
Target sequence (Q9GZV3 whole entry, looked up): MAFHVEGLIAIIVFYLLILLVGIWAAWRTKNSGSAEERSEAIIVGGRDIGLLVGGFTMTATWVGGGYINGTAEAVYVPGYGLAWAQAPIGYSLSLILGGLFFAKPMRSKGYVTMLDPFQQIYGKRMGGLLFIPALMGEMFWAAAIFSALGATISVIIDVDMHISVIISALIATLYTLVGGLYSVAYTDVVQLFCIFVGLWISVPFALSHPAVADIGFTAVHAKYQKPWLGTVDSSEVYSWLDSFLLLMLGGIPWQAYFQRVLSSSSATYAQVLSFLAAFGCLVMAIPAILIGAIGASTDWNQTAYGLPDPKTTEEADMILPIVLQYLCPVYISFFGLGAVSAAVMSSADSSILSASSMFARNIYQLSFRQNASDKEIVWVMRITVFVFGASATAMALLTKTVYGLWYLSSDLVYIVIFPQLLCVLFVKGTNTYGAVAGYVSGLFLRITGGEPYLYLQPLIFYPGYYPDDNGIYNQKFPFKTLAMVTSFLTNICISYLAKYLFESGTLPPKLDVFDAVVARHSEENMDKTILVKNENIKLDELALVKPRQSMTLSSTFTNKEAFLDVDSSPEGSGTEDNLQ
GPR7 antag = blocks human GPR7 receptor signaling. GPR7-expressing cells, fluorescence antagonist assay. hit rate 1.1% among 290,000. inhibition, % at 4.4 µM. AID 1861. P48145; in the data active = inhibition above about 16%, passing the limit was not always enough;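 note: cells stimulated with the agonist NPW; 0% = agonist with vehicle and 100% = vehicle without agonist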
T cell modulator = T cell immune modulators affecting CD8 T cell-vesicle binding. 2C CD8+ T cell-vesicle binding, flow cytometry; hits give low values. response (vesicle binding), % at 7 µM. hit rate 0.068% among 330,000. AID 2052;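 active = response, share of CD8 T cells binding vesicles, and their 90th percentile fluorescence all below set limits, cut at about 80% in these data, passing the limit was not always enough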;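 note: values below 100% mean blocked vesicle binding to the CD8+ T cells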
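Incubation: binding step 1.5 h, 37 °C, antibody labelling 20 min, ice; system: murine 2C transgenic CD8+ T lymphocytes; technique: cytometric PE anti-B7-1 and Alexa647 anti-CD8 signals after 1% paraformaldehyde fixation; also added: QL9-charged Drosophila Ld/ICAM-1/B7-1 vesicles; control set: naked versus QL9-loaded vesicles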
Pemphigus Ab inh = human desmoglein-3 autoantibody binding inhibition | P32926 | DSG3-coupled beads, scFv-anti-DSG3-GFP binding, flow cytometry; hits give low values | AID 588358 | hit rate 0.48% among 310,000 | binding (percent of control), % at 10 µM;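 active = binding more than 3 SD below its plate's average and above zero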;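 note: hits lower antibody fragment binding to DSG3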
CHT PAM = allosterically activates the human high affinity choline transporter; Q9GZV3; CHT-expressing cells, membrane potential dye, choline EC20; hits give high values; LV-AA mutant CHT in HEK293 cells; B-score at 10 µM; hit rate 0.49% among 310,000;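 active = initial fluorescence not abnormally high and integrated response B-score, plate-corrected, over 3 SD above library mean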
pCIP destab = p/CIP protein destabilization | AID 1984 | F442A p/CIP-EGFP cells, EGFP fluorescence, 16 h | Q05BA5 | decrease of EGFP signal, % at 10 µM | hit rate 0.01% among 290,000;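 active = EGFP signal decrease of at least 30% at 10 µM or well 3 SD below plate mean, unless failing retest; inactive = the rest, including hits failing retest or dose response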
CHT activ conf = confirmation of human choline transporter (CHT) activators | shares compounds with CHT PAM | CHT-expressing cells, membrane potential dye fluorescence (FDSS); % of choline EC20–EC90 response window; HEK293 expressing CHT LV-AA mutant; choline added at its EC20 | activation, % at 10 µM | hit rate 91% among 2,500 | AID 504833;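 active = primary screen active, with duplicate mean activation above negative control mean plus 3 SD, cut at about 11% in these data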
HEK293 MP dye = counter-screen for CHT activators: effect in parental HEK293 cells; membrane potential dye fluorescence (FDSS); measured after EC20 choline addition; AID 623908; shares compounds with CHT PAM; ratio readout change at 10 µM, hits read low; hit rate 62% among 2,500;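 active = duplicate-averaged ratio beyond 3 SD from buffer wells, up or down, though filed actives are nearly all decreases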
* hit, by the source's call; i = inactive; · = no result shown.

SMILES | CHT block | GPR7 antag | T cell modulator | Pemphigus Ab inh | CHT PAM | pCIP destab | CHT activ conf | HEK293 MP dye
O=C(COc1ccc2ccc(=O)oc2c1)N1CCN(c2ccccc2)CC1 | i | -10.2 | 286.4 | · | i | 4.5 | · | ·
Cc1ccsc1C(=O)NNC(=O)C1CC=CCC1C(=O)O (centres undefined) | i | -6.5 | 0.0 | 98.1 | i | -4.7 | · | ·
Cc1cccc(CNC(=O)C2CCC(=O)N(CC3CCCCC3)C2)c1 (centres undefined) | · | · | · | 104.7 | · | · | · | ·
COC(=O)Cc1ccc(NC(=S)N2CCN(c3ccc(OC)cc3)CC2)cc1 | i | -3.3 | 272.8 | 98.6 | i | -9.0 | · | ·
O=C(Nc1cccc([N+](=O)[O-])c1)Nc1cccc([N+](=O)[O-])c1 | i | -10.2 | 304.5 | 99.0 | i | -10.5 | · | ·
CCCCCCCCCCCC(=O)NC1CCS(=O)(=O)C1 (centres undefined) | i | -3.9 | 117.5 | · | i | -5.4 | · | ·
COc1cccc(CC(=O)Nc2ccc(F)c(S(=O)(=O)N3CCOCC3)c2)c1 | · | · | · | 101.1 | · | · | · | ·
C1CC(=NN=C2CCSCC2)CCS1 | · | · | · | 113.5 | · | · | · | ·
CCCCNc1ccc(C(CC(N)=O)NC(=O)c2ccccc2)cc1[N+](=O)[O-] (centres undefined) | i | · | 521.5 | 107.4 | i | -7.2 | · | ·
Cc1nnc(SCCn2c(N3CCN(C)CC3)nc3c2c(=O)n(C)c(=O)n3C)s1 | i | 7.8 | 334.9 | 102.7 | 7.66* | -6.4 | 46.2* | -70.2*
Cc1ccc(NC(=S)NNC(=O)c2ccc(N3CCOCC3)c([N+](=O)[O-])c2)cc1Cl | i | -10.2 | 753.1 | 95.0 | i | 1.3 | · | ·
COc1cc(C2NC(=S)NC(c3ccccc3)=C2C(C)=O)cc(Cl)c1OCC(=O)O (centres undefined) | i | -0.2 | 412.3 | 98.6 | i | -0.5 | · | ·
O=[N+]([O-])c1ccc(CSc2nnc(Cc3ccccc3)n2-c2ccc(F)cc2)cc1 | i | 14.1 | 292.3 | 98.6 | i | -12.5 | 20.8* | i
CC1CCN(CCCNc2cc(NCCO)c([N+](=O)[O-])c3nonc23)CC1 | i | -6.8 | 206.7 | 101.1 | i | -6.5 | 31.4* | -62*
O=C(NC1CCCCCCC1)c1cc(-c2ccccn2)nc2ccccc12 | i | -11.1 | 738.3 | 106.2 | 6.76* | -6.2 | 10.3* | i
COc1ccc(OC)c(CNc2nc3ccccc3n2CCN2CCCCC2)c1 | i | 17.6 | 279.7 | 109.5 | i | -2.6 | 34.3* | i
Cc1nnc(NCCc2ccccc2)c2ccccc12 | i | -3.8 | 157.4 | 113.9 | 7.18* | 2.3 | 39.0* | -48.6*
CC(C)(CN1CCN(Cc2ccccc2)CC1)NS(=O)(=O)c1ccc(Cl)cc1 | i | 13.7 | 99.6 | 84.4 | 8.97* | -14.3 | 21.2* | i
O=C(CSc1nc2ccccc2c(=O)n1-c1ccc(Cl)cc1)N/N=C/C=C/c1ccccc1[N+](=O)[O-] | i | -2.6 | 670.0 | 93.3 | 7.71* | 5.2 | 13.0* | i
O=C(Nc1cccc(NC(=O)c2cccnc2)c1)c1cccnc1 | i | -10.1 | 450.2 | 102.5 | i | 1.9 | · | ·
CCc1noc(C)c1C(=O)N(CC)CC(=O)NCc1ccc(F)cc1 | · | · | · | 94.7 | · | · | · | ·
COc1cc2c(cc1OC)C(=NO)CCCC2 | · | · | · | 106.1 | · | · | · | ·
COc1ccc(C(=O)N/N=C/c2cc3ccccc3[nH]c2=O)cc1 | i | -1.1 | 148.6 | 93.3 | i | -7.4 | 29.4* | -31.7*
Cc1ccc2ccc3cccnc3c2n1 | i | -1.6 | 218.4 | 104.6 | 6.88* | · | 55.4* | -73*
CCCCCOc1ccc(Br)cc1/C(C)=N/NC1=NCCN1 | i | 18.1* | 31.7 | 102.2 | 8.65* | -4.3 | 55.0* | i
SMILES | CHT block | GPR7 antag | T cell modulator | Pemphigus Ab inh | CHT PAM | pCIP destab | CHT activ conf | HEK293 MP dye
Cc1cc2c(cc1C)[n+](C)cn2CC(O)COCc1ccccc1 (centres undefined) | i | -12.9 | 187.5 | 94.7 | i | -19.9 | 48.4* | -35.4*
CCOc1ccc(-c2cnc3n2CCC3)cc1 | i | -5.0 | 427.5 | 101.2 | i | 3.7 | 50.2* | -39.1*
O=C(N/N=C/c1cc([N+](=O)[O-])ccc1O)c1ccncc1 | i | -8.5 | 324.0 | 94.3 | i | 1.1 | 36.2* | -38.8*
Cc1cc(NCCNC2=CC(=O)CCC2)nc2ccccc12 | i | -7.1 | 373.5 | 100.1 | i | 3.6 | 48.0* | -47.3*
O=C(Nc1ccc(CN2CCCCC2)cc1)Nc1ccccc1Cl | i | 11.8 | 306.2 | 85.7 | i | -10.3 | · | ·
Cn1c(=O)c2c(nc(N3CCOCC3)n2CCCNC2=NCCCCC2)n(C)c1=O | i | -11.5 | 554.6 | · | 8.44* | -3.4 | 60.5* | -63.1*
O=C(Nc1cccnc1)c1ccc2c(c1)C(=O)N(Cc1cccnc1)C2=O | i | 1.3 | 674.6 | · | i | 4.0 | 16.4* | -38.9*
Cc1ccc2c(c1)N(CCCC(=O)NCCC1=CCCCC1)C(=O)CO2 | i | -8.4 | 128.3 | 104.0 | i | -3.0 | · | ·
CN(CC(=O)Nc1ccc(F)c(F)c1F)C(=O)c1cc(-c2ccncc2)nc2ccccc12 | i | · | 372.0 | 108.2 | i | · | 39.6* | i
COc1cccc2sc(N(CCN(C)C)C(=O)/C=C/c3cccs3)nc12 | i | -4.6 | 207.7 | 102.4 | i | -2.7 | · | ·
CCOC(=O)C1(Cc2cccc(OC)c2)CCN(Cc2cccc3cnccc23)CC1 | i | 12.3 | 201.9 | 123.1 | i | -6.2 | 21.6* | i
COc1cc(C=C(C#N)c2ccc([N+](=O)[O-])cc2)ccc1O | · | · | · | 108.2 | · | · | · | ·
COc1ccc(CNC(=O)CCNC(=O)C2CCN(S(=O)(=O)c3ccc(OC)cc3)CC2)cc1 | · | · | · | 99.0 | · | · | · | ·
CCC(=O)N1CCN(c2ccc(Cl)cc2NC(=O)c2ccc3c(c2)OCCO3)CC1 | i | -1.6 | 464.5 | 96.5 | i | -5.5 | · | ·
O=C(c1ccc(CS(=O)c2ccccc2Cl)o1)N1CCN(c2ccccc2)CC1 (centres undefined) | i | 20.4 | 477.5 | 122.2 | 6.36* | -25.4 | 16.6* | i

Source: PubChem (several laboratories)
